# Experiments:
# Plasmodium berghei [1] = assay: Antiplasmodial activity against liver stage of Plasmodium berghei expressing GFP-Luc infected in HuH7 cells incubated at 1 hr prior to infection followed by compound replenisment at 24 hrs post-infection measured after 48 hrs by Alamar blue assay; format: functional, organism-based; settings: Huh-7, in the assay text read “luciferase bioluminescence assay” for “Alamar blue assay”
# Method in brief: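 Huh7 human hepatoma cells infected with firefly luciferase-expressing P. berghei sporozoites in the presence of compound. Liver-stage infection load read as bioluminescence of cell lysates 48 h after infection. Primaquine included as the liver-stage reference.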
# Plasmodium berghei [2] = assay: Ratio of primaquine IC50 to compound IC50 for liver stage of Plasmodium berghei; format: functional
# Huh-7 = assay: Cytotoxicity against human HuH7 cells up to 5 uM after 48 hrs by cell confluence analysis; format: cell-based; settings: huh-7, 48 h
# Plasmodium falciparum = assay: Antiplasmodial activity against ring stage of CQ-resistant Plasmodium falciparum W2 after 48 hrs by flow cytometric analysis; format: functional, organism-based; settings: W2, 48 h
SMILES,IC50 (Plasmodium berghei [1]),Ratio IC50 (Plasmodium berghei [2]),Activity (Huh-7),IC50 (Plasmodium falciparum)
COc1ccc(/C=C/C(=O)NCCCCNc2c3ccccc3nc3ccccc23)cc1,3200 nM,3,Non-toxic,138 nM
Cc1ccc(/C=C/C(=O)NCCCCNc2c3ccccc3nc3ccccc23)cc1,–,–,–,225 nM
CCN(CC)CCCC(C)Nc1ccnc2cc(Cl)ccc12 (stereo not drawn) [CHLOROQUINE],> 15000 nM,–,–,–
COc1cc(NC(C)CCCN)c2ncccc2c1 (stereo not drawn) [PRIMAQUINE],8000 nM,–,–,–
O=C(/C=C/c1ccccc1)NCCCCNc1c2ccccc2nc2ccccc12,–,–,–,892 nM
O=C(/C=C/c1cccc([N+](=O)[O-])c1)NCCCCNc1c2ccccc2nc2ccccc12,–,–,–,142 nM
CC(C)c1ccc(/C=C/C(=O)NCCCCNc2c3ccccc3nc3ccccc23)cc1,–,–,–,126 nM
O=C(/C=C/c1ccc(F)cc1)NCCCCNc1c2ccccc2nc2ccccc12,–,–,Non-toxic,145 nM
O=C(/C=C/c1cccc(F)c1)NCCCCNc1c2ccccc2nc2ccccc12,–,–,–,345 nM

# From ChEMBL document CHEMBL2321657, “In vitro efficiency of 9-(N-cinnamoylbutyl)aminoacridines against blood- and liver-stage malaria parasites” (Bioorg Med Chem Lett, 2013)
